Data from ChEMBL document CHEMBL1144993, “Imidazoline binding sites (IBS) profile modulation: key role of the bridge in determining I1-IBS or I2-IBS selectivity within a series of 2-phenoxymethylimidazoline analogues” (J Med Chem, 2003).
Each block holds one compound with its values, some of them ahead of it.

Key:
[1] = target: Imidazoline I2 binding site (Oryctolagus cuniculus); experiment: Displacement of [3H]idazoxan from imidazoline receptor I-2 of rabbit kidney membranes
[2] = target: T1, Adrenergic receptor alpha-2 (Rattus norvegicus, UniProt P22086+P19328+P22909); experiment: Displacement of [3H]clonidine from rat cortex membrane Alpha-2 adrenergic receptors
T1 sequence (P22086 whole entry): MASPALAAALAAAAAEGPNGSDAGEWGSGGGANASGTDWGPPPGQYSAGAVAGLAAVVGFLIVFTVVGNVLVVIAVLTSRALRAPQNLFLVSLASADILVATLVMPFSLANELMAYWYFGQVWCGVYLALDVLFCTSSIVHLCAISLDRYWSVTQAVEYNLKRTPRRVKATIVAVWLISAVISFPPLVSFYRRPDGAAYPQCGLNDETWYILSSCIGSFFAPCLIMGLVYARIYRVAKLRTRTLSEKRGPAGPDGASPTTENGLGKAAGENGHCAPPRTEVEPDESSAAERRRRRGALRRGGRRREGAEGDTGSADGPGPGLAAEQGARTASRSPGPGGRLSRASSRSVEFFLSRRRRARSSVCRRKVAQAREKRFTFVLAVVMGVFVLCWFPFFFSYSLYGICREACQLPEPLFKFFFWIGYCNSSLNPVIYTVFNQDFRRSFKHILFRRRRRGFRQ
T1 sequence (P19328 whole entry): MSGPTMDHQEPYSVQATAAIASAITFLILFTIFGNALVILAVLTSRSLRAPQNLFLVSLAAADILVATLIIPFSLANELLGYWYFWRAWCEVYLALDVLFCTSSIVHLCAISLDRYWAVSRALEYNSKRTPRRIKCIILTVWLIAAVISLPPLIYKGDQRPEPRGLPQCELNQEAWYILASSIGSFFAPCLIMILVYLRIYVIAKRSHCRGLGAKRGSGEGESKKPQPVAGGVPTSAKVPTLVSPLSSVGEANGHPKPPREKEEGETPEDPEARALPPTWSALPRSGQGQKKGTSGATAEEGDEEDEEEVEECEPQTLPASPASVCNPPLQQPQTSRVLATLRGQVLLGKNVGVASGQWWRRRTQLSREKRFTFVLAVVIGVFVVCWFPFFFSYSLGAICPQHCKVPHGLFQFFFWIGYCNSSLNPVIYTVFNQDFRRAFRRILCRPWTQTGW
T1 sequence (P22909 whole entry): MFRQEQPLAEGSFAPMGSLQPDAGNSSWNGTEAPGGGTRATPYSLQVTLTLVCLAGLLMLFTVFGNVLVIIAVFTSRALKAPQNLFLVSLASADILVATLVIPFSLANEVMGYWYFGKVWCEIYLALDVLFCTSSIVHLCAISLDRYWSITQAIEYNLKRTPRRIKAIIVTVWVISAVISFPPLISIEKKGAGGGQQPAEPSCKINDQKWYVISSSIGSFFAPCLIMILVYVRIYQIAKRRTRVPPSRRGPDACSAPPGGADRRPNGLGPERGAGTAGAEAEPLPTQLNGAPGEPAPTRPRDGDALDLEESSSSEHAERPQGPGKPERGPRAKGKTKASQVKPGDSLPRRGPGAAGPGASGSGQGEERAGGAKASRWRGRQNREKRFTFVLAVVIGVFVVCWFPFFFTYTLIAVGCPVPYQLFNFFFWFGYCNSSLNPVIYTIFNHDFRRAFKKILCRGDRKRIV
Summary of the method: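 Rat cerebral cortex membranes (200 μg protein) incubated with 5 nM [3H]-clonidine and 10–12 competitor concentrations in 50 mM Tris-HCl pH 7.4, 45 min at 25 °C. Nonspecific binding with 10 μM phentolamine. GF/B filtration, scintillation counting, triplicate points.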

[3] = Relative binding to imidazoline I1 and alpha-2 adrenergic receptors ([…])
[4] = Relative binding to imidazoline I1 and imidazoline I2 binding sites ([…])
[5] = Relative binding to imidazoline I2 and alpha-2 adrenergic receptors ([…])
[6] = Relative binding to imidazoline I2 and imidazoline I1 binding sites ([…])
[7] = Displacement of [125I]p-iodoclonidine from imidazoline receptor I-1 in rat pheochromocytoma cells
Oryctolagus cuniculus [8] = experiment: Mean arterial pressure during 15 minute pretreatment with intracisternal compound administration; assay type: functional, Artery
Summary of the method: (§1)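 Male normotensive Zika rabbits (2.5–3.5 kg), pentobarbitone 40 mg/kg iv anesthesia, 38 °C, tracheotomized, pancuronium 1 mg/kg iv, ventilated. Test drug given intracisternally as 0.2 mL after equal CSF removal, total 300 μg/kg; vehicle group 100 μL saline ic. Clonidine 10 μg/kg iv 15 min later. MAP = diastolic + 1/3 pulse pressure; HR from pressure signal. Mean ± SEM, n = 4–5; repeated-measures ANOVA.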

Oryctolagus cuniculus [9] = experiment: Mean arterial pressure following 15 minute pretreatment with intracisternal compound administration and 10 ug/kg iv clonidine; assay type: functional, Artery
Summary of the method: as §1

Oryctolagus cuniculus [10] = experiment: Heart rate following 15 minute pretreatment with intracisternal compound administration and 10 ug/kg iv clonidine; assay type: functional
Summary of the method: as §1

Oryctolagus cuniculus [11] = experiment: Heart rate during 15 minute pretreatment with intracisternal compound administration; assay type: functional
Summary of the method: as §1

Log Ki [1]: -7
Log Ki [2]: -5.8
Compound: C[C@@H](CC1=NCCN1)c1ccccc1

Log Ki [1]: -6.91
Log Ki [2]: -5.93
Compound: CC(CC1=NCCN1)c1ccccc1 (stereo not given)

Compound: CC(Oc1ccccc1)C1=NCCN1 (stereo not given)
Ratio [3]: 0.32
Ratio [4]: 8.71
Ratio [5]: 0.04
Ratio [6]: 0.11

Ratio [3]: 741
Ratio [4]: 0.1
Ratio [5]: 7410
Ratio [6]: 10
Compound: C(=C\c1ccccc1)/C1=NCCN1

Log Ki [2]: -5.3
Compound: C[C@@H](Cc1ccccc1)C1=NCCN1

Compound: c1ccc(C2CC2C2=NCCN2)cc1 (stereo not given)
Log Ki [7]: -7.76

Log Ki [2]: -5.4
Compound: C[C@H](Cc1ccccc1)C1=NCCN1

Ratio [3]: 0.54
Ratio [4]: 0.0007
Log Ki [1]: -8.6
Log Ki [2]: -5.7
Ratio [5]: 794
Ratio [6]: 1480
Compound: c1ccc(CCC2=NCCN2)cc1 [PHENYZOLINE]

Compound: c1ccc([C@H]2C[C@@H]2C2=NCCN2)cc1
Log Ki [7]: -7.93

Log Ki [1]: -5.6
Log Ki [2]: -5.9
Compound: C[C@H](CC1=NCCN1)c1ccccc1

Log Ki [2]: -5.45
Compound: CC(Cc1ccccc1)C1=NCCN1 (stereo not given)
MAP (Oryctolagus cuniculus [8]): 99 mmHg
MAP (Oryctolagus cuniculus [9]): 91 mmHg
Heart rate (Oryctolagus cuniculus [10]): 355 beats min-1
Heart rate (Oryctolagus cuniculus [11]): 363 beats min-1

Compound: c1ccc([C@@H]2C[C@H]2C2=NCCN2)cc1
Log Ki [7]: -6.46
